Measured values from ChEMBL document CHEMBL1687759, “Functional selection of hepatitis C virus envelope E2-binding Peptide ligands by using ribosome display” (Antimicrob Agents Chemother, 2010).
Blank lines part the entries; values can stand above or below the molecule they belong to. Calls of active or inactive are those of the source. No cut-off for these calls is given here. Where a SMILES comes first, the peptide text is derived from it.

Tests used:
[1] = test system: Hepacivirus hominis; assay: Inhibition of HCV envelope glycoprotein E2 to human Huh 7.5.1 cells after 1 hr by flow cytometry relative to control
How it was run: (§1)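 E2 protein (0.25 μg) was preincubated with peptide (250 nM, or a concentration series), 120 nM CD81, 50 IU heparin, or combinations in 100 μl PBS for 1 h at 37°C. The mix was added to 1 × 10⁶ Huh-7.5.1 cells for 30 min at 37°C. Cell-bound E2 was stained with anti-E2 polyclonal and PE anti-rabbit IgG and measured by flow cytometry. Percent inhibition was calculated (means ± SEM, 3–4 experiments).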

[2] = Binding affinity to HCV envelope glycoprotein E2 by surface plasmon resonance assay; parameters: species or system Hepacivirus hominis
How it was run: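 Surface plasmon resonance on a Biacore 1000 measured binding of E2 protein to the peptides. K_on and K_off were calculated from the association and dissociation phases of the best-fitted binding curves.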

[3] = test system: Hepacivirus hominis; assay: Inhibition of HCV envelope glycoprotein E2 to human Huh 7.5.1 cells after 1 hr by flow cytometry; how it was run: as §1
[4] = test system: Hepacivirus hominis; assay: Binding affinity to HCV GST-tagged envelope glycoprotein E2 after 1 hr by ELISA
How it was run: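 Indirect ELISA on wells coated with 0.3 nM E2-GST or GST (4°C, 7 h) and blocked with 2% BSA (37°C, 2 h). Biotin-labelled peptide at various concentrations was added for 30 min at 37°C, then HRP-streptavidin (1:1,000) for 1 h at 37°C. Signal was developed with o-phenylenediamine and read at 450 nm.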

[5] = test system: Hepacivirus hominis; assay: Ratio of binding affinity for HCV 2a envelope glycoprotein E2 to binding affinity for HCV 6a envelope glycoprotein E2
How it was run: (§2)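 HepG2 cells stably expressing E1E2 of genotypes 1–6 were established by G418 selection, with parental HepG2 as control. E2 of each genotype was detected with the selected peptide (means ± SEM, three independent experiments).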

[6] = test system: Hepatitis C virus; assay: Antiviral activity against HCV 2a JFH-1 in human Huh 7.5.1 cells assessed as inhibition of viral infection at 100 to 500 nM after 4 hrs by Western blotting; type: functional, organism-based; conditions: Hepacivirus hominis
How it was run: (§3)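 Cells were washed and E2 was read out in two ways. Western blot used anti-E2 with β-actin as the internal control. Immunofluorescence used 4% paraformaldehyde fixation, rabbit anti-E2 with FITC anti-rabbit IgG for 4 h, and PI nuclear stain. Mean fluorescence was measured by confocal microscopy (means ± SEM, three experiments).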

[7] = test system: Hepacivirus hominis; assay: Ratio of binding affinity for HCV 2a envelope glycoprotein E2 to binding affinity for HCV 4a envelope glycoprotein E2; how it was run: as §2
[8] = test system: Hepacivirus hominis; assay: Ratio of binding affinity for HCV 1b envelope glycoprotein E2 to binding affinity for HCV 3a envelope glycoprotein E2; how it was run: as §2
[9] = test system: Hepatitis C virus subtype 2a; assay: Binding affinity to HCV 2a envelope glycoprotein E2; how it was run: as §2
[10] = test system: Hepacivirus hominis; assay: Ratio of binding affinity for HCV 1a envelope glycoprotein E2 to binding affinity for HCV 3a envelope glycoprotein E2; how it was run: as §2
[11] = test system: Hepatitis C virus; assay: Antiviral activity against HCV 2a JFH-1 in human Huh 7.5.1 cells cytoplasm assessed as inhibition of viral infection at 100 to 500 nM after 4 hrs by immunofluorescence staining; type: functional, organism-based; conditions: Hepacivirus hominis; how it was run: as §3
[12] = test system: Hepatitis C virus; assay: Binding affinity to HCV in virus infected patient serum after 1 hr by sandwich ELISA; conditions: Hepacivirus hominis
How it was run: (§4)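 Sandwich ELISA with wells coated with 0.3 nM peptide and blocked with 2% BSA at 4°C overnight. Serum (100 μl) from HCV antibody/RNA-positive patients (n = 50) or negative healthy donors (n = 55) was incubated 30 min at 37°C. Captured particles were detected with rabbit anti-E2 polyclonal (1:150, 1 h, 37°C), then HRP-labelled reagent, read at A450, and analysed by a nonparametric method.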

[13] = test system: Hepacivirus hominis; assay: Ratio of binding affinity for HCV 1b envelope glycoprotein E2 to binding affinity for HCV 5a envelope glycoprotein E2; how it was run: as §2
[14] = test system: Hepatitis C virus subtype 6a; assay: Binding affinity to HCV 6a envelope glycoprotein E2; how it was run: as §2
[15] = test system: Hepatitis C virus JFH-1; assay: Binding affinity to HCV 2a JFH-1 viral particle after 1 hr by indirect ELISA
How it was run: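 Wells were coated with 3 × 10⁵ JFH-1 HCVcc particles per well in carbonate buffer pH 9.6 (7 h, 4°C) and blocked with 1% BSA at 4°C overnight. Control culture medium served as comparison. Biotin-labelled peptide at different concentrations was incubated 30 min at 37°C, followed by HRP-streptavidin (1:1,000) for 1 h at 37°C. Signal was developed with o-phenylenediamine and read at A450 (triplicates; six experiments).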

[16] = test system: Hepatitis C virus subtype 5a; assay: Binding affinity to HCV 5a envelope glycoprotein E2; how it was run: as §2
[17] = test system: Hepacivirus hominis; assay: Ratio of binding affinity for HCV 1a envelope glycoprotein E2 to binding affinity for HCV 5a envelope glycoprotein E2; how it was run: as §2
[18] = test system: Hepatitis C virus; assay: Binding affinity to HCV in […] healthy human serum after 1 hr by sandwich ELISA; type: cell-free; conditions: Hepacivirus hominis; how it was run: as §4
[19] = test system: Hepatitis C virus subtype 4a; assay: Binding affinity to HCV 4a envelope glycoprotein E2; how it was run: as §2
[20] = test system: Hepacivirus hominis; assay: Ratio of binding affinity for HCV 1b envelope glycoprotein E2 to binding affinity for HCV 6a envelope glycoprotein E2; how it was run: as §2
[21] = test system: Hepatitis C virus; assay: Antiviral activity against HCV 2a JFH-1 in human Huh 7.5.1 cells cytoplasm assessed as inhibition of viral infection at 100 to 500 nM after 4 hrs by RT-PCR analysis; type: functional, organism-based; conditions: Hepacivirus hominis, in the assay text read “after overnight incubation” for “after 4 hrs”
How it was run: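 Huh-7.5.1 cells (4.5 × 10⁵/well) were co-cultured overnight at 37°C with 200 μl (7 × 10⁷ copies) of JFH-1 HCVcc and peptide at different final concentrations. After washing in DEPC-PBS, total RNA was extracted with Trizol and reverse transcribed. Intracellular HCV RNA was quantified by real-time PCR using 5′ NCR primers and normalized to GAPDH mRNA (means ± SEM, three experiments).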

[22] = test system: CT26; assay: Inhibition of HCV envelope glycoprotein E2 to […] cells expressing SR-B1 after 1 hr by flow cytometry; type: cell-based; conditions: Hepacivirus hominis
[23] = test system: Hepacivirus hominis; assay: Ratio of binding affinity for HCV 1a envelope glycoprotein E2 to binding affinity for HCV 4a envelope glycoprotein E2; how it was run: as §2
[24] = test system: Hepacivirus hominis; assay: Ratio of binding affinity for HCV 2a envelope glycoprotein E2 to binding affinity for HCV 3a envelope glycoprotein E2; how it was run: as §2
[25] = test system: Hepatitis C virus; assay: Binding affinity to HCV 1b envelope glycoprotein E2; conditions: Hepatitis C virus subtype 1b; how it was run: as §2
[26] = test system: Hepatitis C virus subtype 1a; assay: Binding affinity to HCV 1a envelope glycoprotein E2; how it was run: as §2
[27] = test system: Hepacivirus hominis; assay: Ratio of binding affinity for HCV 1b envelope glycoprotein E2 to binding affinity for HCV 4a envelope glycoprotein E2; how it was run: as §2
[28] = test system: CT26; assay: Inhibition of HCV envelope glycoprotein E2 to […] cells expressing OCLN after 1 hr by flow cytometry; type: cell-based; conditions: Hepacivirus hominis
[29] = test system: CT26; assay: Inhibition of HCV envelope glycoprotein E2 to […] cells expressing CLDN1 after 1 hr by flow cytometry; type: cell-based; conditions: Hepacivirus hominis
[30] = test system: Hepacivirus hominis; assay: Ratio of binding affinity for HCV 2a envelope glycoprotein E2 to binding affinity for HCV 5a envelope glycoprotein E2; how it was run: as §2
[31] = test system: Hepacivirus hominis; assay: Ratio of binding affinity for HCV 1a envelope glycoprotein E2 to binding affinity for HCV 6a envelope glycoprotein E2; how it was run: as §2
[32] = test system: Hepatitis C virus; assay: Antiviral activity against HCV 2a JFH-1 in human Huh 7.5.1 cells assessed as inhibition of viral infection at 100 to 500 nM after 4 hrs by immunofluorescence staining; type: functional, organism-based; conditions: Hepacivirus hominis, in the assay text read “after overnight incubation” for “after 4 hrs”; how it was run: as §3
[33] = test system: CT26; assay: Inhibition of HCV envelope glycoprotein E2 to […] cells expressing CD81 after 1 hr by flow cytometry; type: cell-based; conditions: Hepacivirus hominis
[34] = test system: Hepatitis C virus subtype 3a; assay: Binding affinity to HCV 3a envelope glycoprotein E2; how it was run: as §2

cell-bound E2 remaining [1]: 32%
Kd ([2]; read-out: Kd): 50 nM
Structure (SMILES): N=C(N)NCCC[C@H](NC(=O)CNC(=O)[C@H](Cc1ccccc1)NC(=O)CN)C(=O)N[C@@H](Cc1ccc(O)cc1)C(=O)N[C@@H](CCCNC(=N)N)C(=O)N[C@@H](CCCNC(=N)N)C(=O)N[C@@H](Cc1cnc[nH]1)C(=O)NCC(=O)N[C@@H](CO)C(=O)N1CCC[C@H]1C(=O)N[C@@H](Cc1c[nH]c2ccccc12)C(=O)O (H-GFGRYRRHGSPW-OH)

cell-bound E2 remaining [1]: 30%
Kd [2]: Not Active
Structure (SMILES): CC[C@H](C)[C@H](NC(=O)[C@@H](NC(=O)[C@H](CC(C)C)NC(=O)[C@@H](NC(=O)[C@H](CO)NC(=O)[C@@H](N)CC(C)C)C(C)C)C(C)C)C(=O)N[C@@H](CO)C(=O)N[C@@H](CCSC)C(=O)N[C@@H](Cc1ccccc1)C(=O)N[C@@H](CC(N)=O)C(=O)N[C@@H](C)C(=O)N[C@H](C(=O)O)C(C)C (H-LSVLVISMFNAV-OH)

cell-bound E2 remaining [1]: 7%
inhibition [3]: Dose-dependent effect
Kd ([2]; read-out: Kd): 43 nM
Structure (SMILES): CC[C@H](C)[C@H](NC(=O)[C@H](C)NC(=O)[C@@H](N)CCSC)C(=O)NCC(=O)N1CCC[C@H]1C(=O)N[C@@H](Cc1ccc(O)cc1)C(=O)N1CCC[C@H]1C(=O)N[C@@H](C)C(=O)N[C@@H](CS)C(=O)NCC(=O)N[C@@H](CO)C(=O)NCC(=O)O (H-MAIGPYPACGSG-OH)

Activity [4]: Dose-dependent effect
Ratio [5]: 2
Ratio [7]: 2
Ratio [8]: 2
Activity [9]: Active
Ratio [10]: 2
Activity [12]: Active
Ratio [13]: 2
Activity [14]: Active
Activity [15]: Dose-dependent effect
Activity [16]: Active
Ratio [17]: 2
Activity [18]: inactive
Activity [19]: Active
Ratio [20]: 2
Ratio [23]: 2
Ratio [24]: 2
Activity [26]: Active
Ratio [27]: 2
Ratio [30]: 2
Ratio [31]: 2
inhibition [3]: Dose-dependent effect
Activity [34]: Active
Kd ([2]; read-out: Kd): 19 nM
Structure (SMILES): CSCC[C@H](NC(=O)[C@@H](NC(=O)[C@H](CC(C)C)NC(=O)[C@@H]1CCCN1C(=O)[C@H](Cc1c[nH]c2ccccc12)NC(=O)[C@H](CC(N)=O)NC(=O)[C@H](CCCNC(=N)N)NC(=O)[C@H](Cc1cnc[nH]1)NC(=O)[C@H](CCCNC(=N)N)NC(=O)[C@H](C)NC(=O)[C@@H](N)CCSC)C(C)C)C(=O)N[C@H](C(=O)O)C(C)C (H-MARHRNWPLVMV-OH)
Activity [6]: Dose-dependent effect
Activity [11]: Active
Activity [21]: Active
inhibition [22]: inactive
Activity [25]: Active
inhibition [28]: inactive
inhibition [29]: inactive
Activity [32]: Dose-dependent effect
inhibition [33]: Active
